Measurements collected from several papers.
Compare with care: the assays were run in different laboratories.
Organism: Leishmania infantum
Read-out: parasite growth

The EC50 of `c1ccc(-c2nc3n(c2-c2ccc4cccnc4c2)CCC3)nc1` is reported as 3.98 µM (5 days, intracellular, amastigote).
The IC50 of `CCCCCCCCCCCCCCCCC#CC(=O)O` is reported as 50.6 µM (52 h, promastigote).
The IC50 of `O=C(N[C@@H](Cc1ccccc1)C(=O)c1nc2ccccc2s1)[C@H](Cc1ccccc1)NC(=O)N1CCOCC1` is reported as 12.7 µM (intracellular, amastigote).
The EC50 of `CCCCCCCCCCCCCCCCOP(=O)([O-])OCC[N+](C)(C)C` is reported as 8.3 µM (imaging; mouse Macrophage; 5 days, intracellular, amastigote).
With `Fc1ccc(Nc2c(-c3cccnn3)nc3ccccn23)cc1` the IC50 was 34.6 µM (intracellular, amastigote).
For `O=C(N[C@@H](CCc1ccccc1)C(=O)c1cc(-c2ccccc2)on1)[C@H](Cc1ccccc1)NC(=O)N1CCOCC1` (single isomer, unassigned), the IC50 was greater than 64 µM (intracellular, amastigote).
The EC50 of `Cc1ccc(-c2c(-c3ccccn3)nc3n2CCC3)cc1` is reported as 0.501 µM (5 days, intracellular, amastigote).
`O=C(N[C@@H](Cc1ccccc1)C(=O)c1nccs1)[C@H](Cc1ccccc1)NC(=O)N1CCOCC1` has an IC50 of greater than 64 µM (intracellular, amastigote).
The IC50 of `CCCCCCCCCCCCCCCCOP(=O)([O-])OCC[N+](C)(C)C` is reported as 5.28 µM (imaging; intracellular, amastigote).
